Experimental data taken from ChEMBL document CHEMBL1122519, “Bispyridinamines: a new class of topical antimicrobial agents as inhibitors of dental plaque” (1984).

Assays:
Escherichia coli [1] = test: Antimicrobial minimum inhibitory concentration against Escherichia coli 100/B22; assay type: functional
In short: (§1)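 Serial twofold tube dilution in tryptose phosphate broth. Each compound was prepared as a 1000 μg/mL aqueous stock and diluted in double-strength broth, then 2×10^5 cells were added. Tubes were incubated aerobically at 37 °C for 24 h. The MIC was taken as the lowest concentration with no visible growth.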

Escherichia coli [2] = test: Antimicrobial minimum inhibitory concentration against Escherichia coli AB1932-1; assay type: functional; in short: as §1
Pseudomonas aeruginosa = test: Minimum antimicrobial inhibitory concentration against Pseudomonas aeruginosa MGH-2; assay type: functional; in short: as §1
Streptococcus mutans = test: Minimum plaque inhibitory concentration using a standard test organism, Streptococcus mutans OMZ-61; assay type: functional, organism-based
In short: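 Ceramic hydroxylapatite plates were soaked twice for 1 min each in compound at […] (aqueous), air-dried and rinsed, then hung in sucrose beef-extract medium (pH 7.0) inoculated with late-log S. mutans OMZ-61. Incubation was anaerobic at 37 °C for 24 h, and treatment plus reinoculation were repeated for a second 24 h. Plaque was stained with 1% FD&C Red No. 3 and scored visually. The value is the lowest concentration giving no plaque while medium growth matched control.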

Staphylococcus aureus = test: Minimum antimicrobial inhibitory concentration against Staphylococcus aureus; assay type: functional; in short: as §1
Klebsiella pneumoniae = test: Minimum inhibitory concentration against Klebsiella pneumonia 39645; assay type: functional; in short: as §1
Escherichia coli [3] = test: Minimum inhibitory concentration against Escherichia coli (Vogel); assay type: functional; in short: as §1
Proteus mirabilis = test: Minimum antimicrobial inhibitory concentration against Proteus mirabilis MGH-1; assay type: functional; in short: as §1

SMILES: CCCCCCN=c1ccn(CCCCCCCCCCCCn2ccc(=NCCCCCC)cc2)cc1.Cl.Cl
- MIC (Escherichia coli [1]): 0.5 µg/mL
- MIC (Escherichia coli [2]): 1 µg/mL
- MIC (Pseudomonas aeruginosa): 15.6 µg/mL
- Concentration (Streptococcus mutans): 0.01%
- MIC (Staphylococcus aureus): 0.2 µg/mL
- MIC (Klebsiella pneumoniae): 1 µg/mL
- MIC (Escherichia coli [3]): 1 µg/mL
- MIC (Proteus mirabilis): 7.8 µg/mL

SMILES: Br.Br.CCCCCCCCCCN=c1ccn(CCCCCCCCCCn2ccc(=NCCCCCCCCCC)cc2)cc1
- MIC (Escherichia coli [1]): 15.6 µg/mL
- MIC (Escherichia coli [2]): 15.6 µg/mL
- MIC (Pseudomonas aeruginosa): 15.6 µg/mL
- Concentration (Streptococcus mutans): 0.01%
- MIC (Staphylococcus aureus): 2 µg/mL
- MIC (Klebsiella pneumoniae): 31.3 µg/mL
- MIC (Escherichia coli [3]): 7.8 µg/mL
- MIC (Proteus mirabilis): 7.8 µg/mL

SMILES: Br.Br.CCCCCCCCN=c1ccn(CCCCCCCn2ccc(=NCCCCCCCC)cc2)cc1
- MIC (Escherichia coli [1]): 1 µg/mL
- MIC (Escherichia coli [2]): 1 µg/mL
- MIC (Pseudomonas aeruginosa): 31.3 µg/mL
- Concentration (Streptococcus mutans): 0.005%
- MIC (Staphylococcus aureus): 0.5 µg/mL
- MIC (Klebsiella pneumoniae): 1 µg/mL
- MIC (Escherichia coli [3]): 2 µg/mL
- MIC (Proteus mirabilis): 7.8 µg/mL

SMILES: CS(=O)(=O)O.CS(=O)(=O)O.Clc1ccc(N=c2ccn(CCCCCCn3ccc(=Nc4ccc(Cl)cc4)cc3)cc2)cc1
- MIC (Escherichia coli [1]): 15.6 µg/mL
- MIC (Escherichia coli [2]): 3.9 µg/mL
- MIC (Pseudomonas aeruginosa): 500 µg/mL
- Concentration (Streptococcus mutans): > 1%
- MIC (Staphylococcus aureus): 3.9 µg/mL
- MIC (Klebsiella pneumoniae): 500 µg/mL
- MIC (Escherichia coli [3]): 15.6 µg/mL
- MIC (Proteus mirabilis): 500 µg/mL

SMILES: Br.Br.c1cn(CCCCCCCCCn2ccc(=NC3CCCCC3)cc2)ccc1=NC1CCCCC1
- MIC (Escherichia coli [1]): 31.3 µg/mL
- MIC (Escherichia coli [2]): 31.3 µg/mL
- MIC (Pseudomonas aeruginosa): 500 µg/mL
- Concentration (Streptococcus mutans): > 1%
- MIC (Staphylococcus aureus): 1 µg/mL
- MIC (Klebsiella pneumoniae): 125 µg/mL
- MIC (Escherichia coli [3]): 31.3 µg/mL
- MIC (Proteus mirabilis): > 500 µg/mL

SMILES: Br.Br.CCCCCCCCCCN=c1ccn(CCCCCCCCCCCCn2ccc(=NCCCCCCCCCC)cc2)cc1
- MIC (Escherichia coli [1]): 15.6 µg/mL
- MIC (Escherichia coli [2]): 31.3 µg/mL
- MIC (Pseudomonas aeruginosa): 15.6 µg/mL
- Concentration (Streptococcus mutans): 0.1%
- MIC (Staphylococcus aureus): 2 µg/mL
- MIC (Klebsiella pneumoniae): 31.3 µg/mL
- MIC (Escherichia coli [3]): 7.8 µg/mL
- MIC (Proteus mirabilis): 15.6 µg/mL

SMILES: Br.Br.Fc1ccc(N=c2ccn(CCCCCCCCn3ccc(=Nc4ccc(F)cc4)cc3)cc2)cc1
- MIC (Escherichia coli [1]): 15.6 µg/mL
- MIC (Escherichia coli [2]): 7.8 µg/mL
- MIC (Pseudomonas aeruginosa): > 62.5 µg/mL
- Concentration (Streptococcus mutans): > 1%
- MIC (Staphylococcus aureus): 2 µg/mL
- MIC (Klebsiella pneumoniae): > 62.5 µg/mL
- MIC (Escherichia coli [3]): 15.6 µg/mL
- MIC (Proteus mirabilis): > 125 µg/mL

SMILES: Br.Br.CCCCC(CC)CN=c1ccn(CCCCn2ccc(=NCC(CC)CCCC)cc2)cc1 (stereo not drawn)
- MIC (Escherichia coli [1]): 31.3 µg/mL
- MIC (Escherichia coli [2]): 7.8 µg/mL
- MIC (Pseudomonas aeruginosa): 125 µg/mL
- Concentration (Streptococcus mutans): > 1%
- MIC (Staphylococcus aureus): 1 µg/mL
- MIC (Klebsiella pneumoniae): > 125 µg/mL
- MIC (Escherichia coli [3]): 62.5 µg/mL
- MIC (Proteus mirabilis): > 125 µg/mL

SMILES: Br.Br.CCCCCCN=c1ccn(CCCCCCCCCn2ccc(=NCCCCCC)cc2)cc1
- MIC (Escherichia coli [1]): 2 µg/mL
- MIC (Escherichia coli [2]): 2 µg/mL
- MIC (Pseudomonas aeruginosa): 125 µg/mL
- Concentration (Streptococcus mutans): > 1%
- MIC (Staphylococcus aureus): 0.4 µg/mL
- MIC (Klebsiella pneumoniae): 3.9 µg/mL
- MIC (Escherichia coli [3]): 2 µg/mL
- MIC (Proteus mirabilis): 125 µg/mL

SMILES: Br.Br.N=c1ccn(CCCCCCCCn2ccc(=N)cc2)cc1
- MIC (Escherichia coli [1]): 250 µg/mL
- MIC (Escherichia coli [2]): 125 µg/mL
- MIC (Pseudomonas aeruginosa): > 500 µg/mL
- Concentration (Streptococcus mutans): > 1%
- MIC (Staphylococcus aureus): 31.3 µg/mL
- MIC (Klebsiella pneumoniae): > 500 µg/mL
- MIC (Escherichia coli [3]): 125 µg/mL
- MIC (Proteus mirabilis): > 500 µg/mL

SMILES: CCCCCCCN=c1ccn(CCCCCCCCCCCCCCn2ccc(=NCCCCCCC)cc2)cc1.Cl.Cl
- MIC (Escherichia coli [1]): 1 µg/mL
- MIC (Escherichia coli [2]): 1 µg/mL
- MIC (Pseudomonas aeruginosa): 2 µg/mL
- Concentration (Streptococcus mutans): 0.01%
- MIC (Staphylococcus aureus): 1 µg/mL
- MIC (Klebsiella pneumoniae): 3.9 µg/mL
- MIC (Escherichia coli [3]): 2 µg/mL
- MIC (Proteus mirabilis): 3.9 µg/mL

SMILES: Br.Br.CCCCCCN=c1ccn(CCCCCCCn2ccc(=NCCCCCC)cc2)cc1
- MIC (Escherichia coli [1]): 7.8 µg/mL
- MIC (Escherichia coli [2]): 7.8 µg/mL
- MIC (Pseudomonas aeruginosa): > 125 µg/mL
- Concentration (Streptococcus mutans): > 1%
- MIC (Staphylococcus aureus): 0.4 µg/mL
- MIC (Klebsiella pneumoniae): 15.6 µg/mL
- MIC (Escherichia coli [3]): 15.6 µg/mL
- MIC (Proteus mirabilis): > 125 µg/mL

SMILES: Br.Br.CCCCCCN=c1ccn(CCCCCCn2ccc(=NCCCCCC)cc2)cc1
- MIC (Escherichia coli [1]): 7.8 µg/mL
- MIC (Escherichia coli [2]): 7.8 µg/mL
- MIC (Pseudomonas aeruginosa): > 125 µg/mL
- Concentration (Streptococcus mutans): 1%
- MIC (Staphylococcus aureus): 0.5 µg/mL
- MIC (Klebsiella pneumoniae): 125 µg/mL
- MIC (Escherichia coli [3]): 31.3 µg/mL
- MIC (Proteus mirabilis): > 250 µg/mL

SMILES: Br.Br.CCCCCCCCCCCCN=c1ccn(CCCCCCn2ccc(=NCCCCCCCCCCCC)cc2)cc1
- MIC (Escherichia coli [1]): 62.5 µg/mL
- MIC (Escherichia coli [2]): > 62.5 µg/mL
- MIC (Pseudomonas aeruginosa): > 62.5 µg/mL
- Concentration (Streptococcus mutans): 0.1%
- MIC (Staphylococcus aureus): 7.8 µg/mL
- MIC (Klebsiella pneumoniae): > 62.5 µg/mL
- MIC (Escherichia coli [3]): 31.3 µg/mL
- MIC (Proteus mirabilis): > 62.5 µg/mL

SMILES: CCCCCCCN=c1ccn(CCCCCCn2ccc(=NCCCCCCC)cc2)cc1.Cl.Cl
- MIC (Escherichia coli [1]): 2 µg/mL
- MIC (Escherichia coli [2]): 2 µg/mL
- MIC (Pseudomonas aeruginosa): > 62.5 µg/mL
- Concentration (Streptococcus mutans): > 1%
- MIC (Staphylococcus aureus): 0.2 µg/mL
- MIC (Klebsiella pneumoniae): 3.9 µg/mL
- MIC (Escherichia coli [3]): 3.9 µg/mL
- MIC (Proteus mirabilis): > 125 µg/mL

SMILES: Br.Br.CCCCCCCCCCCCN=c1ccn(CCCCCCCCCCCCn2ccc(=NCCCCCCCCCCCC)cc2)cc1
- MIC (Escherichia coli [1]): > 62.5 µg/mL
- MIC (Escherichia coli [2]): > 62.5 µg/mL
- MIC (Pseudomonas aeruginosa): > 62.5 µg/mL
- Concentration (Streptococcus mutans): 0.1%
- MIC (Staphylococcus aureus): 31.3 µg/mL
- MIC (Klebsiella pneumoniae): > 62.5 µg/mL
- MIC (Escherichia coli [3]): > 62.5 µg/mL
- MIC (Proteus mirabilis): > 62.5 µg/mL
